In PMC4715766 (ACS Chemical Biology, 2015):

Assays:
[1] = biological target: DYNC2H1 (Homo sapiens, UniProt Q8NCM8); test: DYNC2H1 ATPase assay; assay type: biochemical
Method in brief: (§1)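 Purified N-terminally SBP- and SNAP-tagged full-length human heavy chains; hydrolysis of γ-32P ATP measured at 37 °C under conditions kept linear from enzyme reaction curves. Single-dose screens used 50 μM in both assays (about 25 nM γ-32P ATP, duplicates), or 50 μM for DYNC1H1 and 15 μM for DYNC2H1 (two experiments). IC50 calculated from dose-response curves run in triplicate.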

[2] = biological target: DYNC1H1 (Homo sapiens, UniProt Q14204); test: DYNC1H1 ATPase assay; assay type: biochemical
Method in brief: as §1

[3] = test system: Hh signaling; test: Hh signaling assay; assay type: cell-based, murine; conditions: ShhN-conditioned medium and compound for 30 h
[4] = test system: NIH-3T3 cell-derived line; test: Ciliogenesis assay; assay type: cell-based, murine; conditions: 30 μM; 24 h
Method in brief: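 NIH-3T3-derived cells were exposed to the test compound at 30 μM for 24 h, then fixed and immunostained for ARL13B. Primary cilium length was taken as the mean number of ARL13B-positive pixels per cell over at least 6 fields of view, about 800 cells per condition, reported ± s.e.m.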

[5] = test system: IMCD3 cells; test: Real-time imaging of mNeonGreen-IFT88 movement; assay type: cell-based, murine; conditions: 15 μM
Method in brief: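 Live IMCD3 cells expressing mNeonGreen-IFT88 were given 15 μM test compound or DMSO for 3 min and imaged in real time. Foci were tracked and classed as anterograde, retrograde or immobile, and their mean velocity and frequency were quantified from at least seven cilia across three independent experiments (± s.e.m.; P < 0.05 or 0.01).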

DYNC1H1, sequence (Q14204 whole entry): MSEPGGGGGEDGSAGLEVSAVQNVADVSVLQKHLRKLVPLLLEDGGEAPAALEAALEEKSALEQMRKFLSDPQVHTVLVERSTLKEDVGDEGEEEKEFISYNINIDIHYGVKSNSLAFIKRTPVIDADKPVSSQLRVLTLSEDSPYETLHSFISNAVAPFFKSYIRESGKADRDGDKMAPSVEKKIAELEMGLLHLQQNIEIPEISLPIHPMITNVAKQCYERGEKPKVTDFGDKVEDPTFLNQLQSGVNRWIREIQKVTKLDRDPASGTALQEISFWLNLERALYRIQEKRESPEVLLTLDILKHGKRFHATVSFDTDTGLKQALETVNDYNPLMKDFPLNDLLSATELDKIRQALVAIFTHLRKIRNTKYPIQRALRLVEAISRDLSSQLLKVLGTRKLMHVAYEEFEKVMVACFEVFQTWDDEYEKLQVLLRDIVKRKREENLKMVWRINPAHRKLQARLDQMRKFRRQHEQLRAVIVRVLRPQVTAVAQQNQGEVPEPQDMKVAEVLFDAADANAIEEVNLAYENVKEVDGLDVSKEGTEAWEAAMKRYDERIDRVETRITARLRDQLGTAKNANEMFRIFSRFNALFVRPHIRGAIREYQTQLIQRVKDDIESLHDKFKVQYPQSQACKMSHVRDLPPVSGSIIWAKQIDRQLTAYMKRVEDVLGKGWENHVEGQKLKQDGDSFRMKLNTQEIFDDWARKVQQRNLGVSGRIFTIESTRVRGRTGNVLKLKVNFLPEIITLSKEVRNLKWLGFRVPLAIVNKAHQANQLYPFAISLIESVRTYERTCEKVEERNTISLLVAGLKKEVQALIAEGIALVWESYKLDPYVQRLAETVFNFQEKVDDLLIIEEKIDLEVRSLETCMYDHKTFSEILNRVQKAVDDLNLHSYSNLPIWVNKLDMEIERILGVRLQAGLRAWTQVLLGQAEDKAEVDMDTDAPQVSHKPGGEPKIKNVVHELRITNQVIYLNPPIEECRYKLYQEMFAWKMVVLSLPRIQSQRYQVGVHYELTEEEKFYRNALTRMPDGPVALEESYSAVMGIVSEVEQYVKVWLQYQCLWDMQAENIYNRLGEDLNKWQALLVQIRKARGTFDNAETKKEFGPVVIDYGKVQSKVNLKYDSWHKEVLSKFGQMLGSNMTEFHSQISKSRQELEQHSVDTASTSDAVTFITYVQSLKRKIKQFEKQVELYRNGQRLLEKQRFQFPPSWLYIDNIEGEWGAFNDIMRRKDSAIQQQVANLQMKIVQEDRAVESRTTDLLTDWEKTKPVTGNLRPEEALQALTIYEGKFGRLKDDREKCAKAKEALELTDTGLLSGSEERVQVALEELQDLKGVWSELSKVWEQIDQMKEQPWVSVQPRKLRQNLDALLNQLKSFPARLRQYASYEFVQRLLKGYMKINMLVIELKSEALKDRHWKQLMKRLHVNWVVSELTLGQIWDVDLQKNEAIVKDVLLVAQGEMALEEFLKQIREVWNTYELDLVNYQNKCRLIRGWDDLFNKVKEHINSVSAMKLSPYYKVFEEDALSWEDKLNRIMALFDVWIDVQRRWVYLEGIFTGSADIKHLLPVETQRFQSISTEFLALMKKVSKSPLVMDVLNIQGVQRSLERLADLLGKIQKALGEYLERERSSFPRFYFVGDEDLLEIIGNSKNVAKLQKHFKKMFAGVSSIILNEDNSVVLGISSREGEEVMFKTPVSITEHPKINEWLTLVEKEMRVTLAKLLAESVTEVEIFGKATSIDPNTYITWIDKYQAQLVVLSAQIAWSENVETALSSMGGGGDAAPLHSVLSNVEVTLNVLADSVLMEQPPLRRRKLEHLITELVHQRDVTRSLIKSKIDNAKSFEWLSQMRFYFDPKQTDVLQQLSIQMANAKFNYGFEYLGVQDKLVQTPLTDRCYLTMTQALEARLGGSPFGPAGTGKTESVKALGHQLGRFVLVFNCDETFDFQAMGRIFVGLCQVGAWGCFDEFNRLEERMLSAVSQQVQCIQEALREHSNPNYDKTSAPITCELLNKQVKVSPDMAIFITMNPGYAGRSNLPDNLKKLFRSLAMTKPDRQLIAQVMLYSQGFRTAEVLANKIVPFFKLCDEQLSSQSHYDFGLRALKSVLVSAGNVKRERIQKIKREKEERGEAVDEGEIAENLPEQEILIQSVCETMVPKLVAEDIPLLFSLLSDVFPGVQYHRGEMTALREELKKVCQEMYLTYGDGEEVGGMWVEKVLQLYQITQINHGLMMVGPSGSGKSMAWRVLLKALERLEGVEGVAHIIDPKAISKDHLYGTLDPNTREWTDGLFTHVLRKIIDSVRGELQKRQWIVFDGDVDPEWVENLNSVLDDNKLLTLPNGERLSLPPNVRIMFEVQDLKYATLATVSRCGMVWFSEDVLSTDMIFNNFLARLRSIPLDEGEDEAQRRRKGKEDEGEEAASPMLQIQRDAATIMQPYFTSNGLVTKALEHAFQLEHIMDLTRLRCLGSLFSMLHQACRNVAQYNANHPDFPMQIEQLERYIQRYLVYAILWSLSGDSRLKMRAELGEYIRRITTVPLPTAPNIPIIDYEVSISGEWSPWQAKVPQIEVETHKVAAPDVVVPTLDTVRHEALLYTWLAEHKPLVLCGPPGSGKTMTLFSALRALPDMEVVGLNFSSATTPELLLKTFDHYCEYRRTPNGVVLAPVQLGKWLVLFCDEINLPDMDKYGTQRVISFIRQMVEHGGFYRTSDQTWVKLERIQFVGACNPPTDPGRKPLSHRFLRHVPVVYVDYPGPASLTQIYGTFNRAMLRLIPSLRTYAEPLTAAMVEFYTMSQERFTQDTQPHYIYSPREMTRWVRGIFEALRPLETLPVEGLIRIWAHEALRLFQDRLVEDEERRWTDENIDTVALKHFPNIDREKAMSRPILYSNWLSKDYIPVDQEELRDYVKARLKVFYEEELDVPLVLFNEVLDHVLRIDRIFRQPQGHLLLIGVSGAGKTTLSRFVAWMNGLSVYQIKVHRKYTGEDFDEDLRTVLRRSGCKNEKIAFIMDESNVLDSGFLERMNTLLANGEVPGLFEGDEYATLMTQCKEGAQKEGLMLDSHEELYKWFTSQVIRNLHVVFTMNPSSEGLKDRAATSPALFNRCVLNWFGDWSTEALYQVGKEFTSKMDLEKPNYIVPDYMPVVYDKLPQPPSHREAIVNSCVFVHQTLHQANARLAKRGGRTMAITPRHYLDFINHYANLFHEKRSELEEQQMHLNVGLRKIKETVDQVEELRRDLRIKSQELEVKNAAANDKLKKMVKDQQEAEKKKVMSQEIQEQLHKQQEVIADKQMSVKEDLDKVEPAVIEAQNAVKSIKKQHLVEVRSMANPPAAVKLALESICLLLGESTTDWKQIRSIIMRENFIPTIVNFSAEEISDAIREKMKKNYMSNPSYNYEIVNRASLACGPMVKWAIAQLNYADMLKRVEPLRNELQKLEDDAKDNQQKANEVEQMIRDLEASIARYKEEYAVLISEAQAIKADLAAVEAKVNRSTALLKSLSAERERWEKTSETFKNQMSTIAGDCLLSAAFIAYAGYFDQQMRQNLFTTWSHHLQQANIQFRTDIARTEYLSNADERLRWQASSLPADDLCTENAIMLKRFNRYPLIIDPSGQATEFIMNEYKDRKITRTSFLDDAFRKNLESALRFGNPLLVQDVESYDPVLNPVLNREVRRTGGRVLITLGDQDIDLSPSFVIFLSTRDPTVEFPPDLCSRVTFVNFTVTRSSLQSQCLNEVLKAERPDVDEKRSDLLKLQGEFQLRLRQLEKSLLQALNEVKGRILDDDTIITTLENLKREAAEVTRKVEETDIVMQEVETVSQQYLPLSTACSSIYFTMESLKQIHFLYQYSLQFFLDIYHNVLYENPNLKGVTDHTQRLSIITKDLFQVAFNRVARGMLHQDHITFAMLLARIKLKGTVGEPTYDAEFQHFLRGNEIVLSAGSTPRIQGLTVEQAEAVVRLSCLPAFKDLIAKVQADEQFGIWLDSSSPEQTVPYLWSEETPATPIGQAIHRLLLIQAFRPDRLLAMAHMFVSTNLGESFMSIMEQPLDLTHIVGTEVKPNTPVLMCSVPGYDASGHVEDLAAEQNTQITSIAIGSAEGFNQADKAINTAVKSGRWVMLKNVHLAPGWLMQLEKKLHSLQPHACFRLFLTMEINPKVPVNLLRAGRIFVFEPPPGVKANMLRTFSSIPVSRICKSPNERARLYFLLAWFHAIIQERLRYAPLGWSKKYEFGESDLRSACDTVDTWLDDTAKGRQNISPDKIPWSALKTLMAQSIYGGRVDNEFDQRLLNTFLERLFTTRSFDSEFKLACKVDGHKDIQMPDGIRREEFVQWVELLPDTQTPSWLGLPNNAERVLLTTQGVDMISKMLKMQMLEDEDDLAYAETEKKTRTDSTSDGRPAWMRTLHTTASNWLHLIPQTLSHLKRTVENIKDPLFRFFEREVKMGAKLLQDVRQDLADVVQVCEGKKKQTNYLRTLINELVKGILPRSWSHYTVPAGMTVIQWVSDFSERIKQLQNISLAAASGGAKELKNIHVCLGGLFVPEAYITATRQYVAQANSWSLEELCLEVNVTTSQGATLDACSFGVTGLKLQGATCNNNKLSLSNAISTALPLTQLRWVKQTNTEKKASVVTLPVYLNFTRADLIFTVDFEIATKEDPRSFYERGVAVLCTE

Row | SMILES | IC50 [1] | IC50 [2] | inhibition of Hh signaling [3] | inhibition of ciliogenesis / primary cilium length [4] | time to disruption of ciliary transport [5]
1 | CC(C)Oc1ccc2c(c1)NC(=C(C#N)C(=O)c1ccc(Cl)cc1Cl)NC2=O [analog 18] | 21 µM | 130 µM | Dose-dependent inhibition of Hh signaling | Inhibition of ciliogenesis | –
2 | Cc1ccc(COc2ccc3c(c2)NC(=C(C#N)C(=O)c2ccc(Cl)cc2Cl)NC3=O)cc1 [analog 37] | – | – | – | – | ≤ 3 min
